# In ChEMBL document CHEMBL3244054, “Kojic amine--a novel gamma-aminobutyric acid analogue” (J Med Chem, 1979):
# Calls of active or inactive are those of the source. The rule behind the calls is not given here.
# Columns and labels:
# Felis catus [1] = assay: Skeletal muscle relaxant activity in po dosed chronic spinal mongrel cat assessed as reduction of flexor spasm administered every 15 mins interval; format: functional
# How it was run: (§1)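 Test agent dissolved in normal saline and given to chronic spinal animals intravenously or by oral gavage as cumulative doses at 15-min intervals. The flexor reflex response was compared against predrug control responses. ED70 is the cumulative dose that reduced the flexor reflex by 70% or more.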
# [2] = Dissociation constant, pKa of the compound; format: physicochemical
# Rattus norvegicus [3] = assay: Skeletal muscle relaxant activity in iv dosed chronic spinal Sprague-Dawley rat assessed as reduction of flexor spasm administered every 15 mins interval; format: functional; settings: 0.25 h; how it was run: as §1
# Felis catus [4] = assay: Skeletal muscle relaxant activity in iv dosed chronic spinal mongrel cat assessed as reduction of flexor spasm administered every 15 mins interval; format: functional; settings: 0.25 h; how it was run: as §1
# Felis catus [5] = assay: Skeletal muscle relaxant activity in chronic spinal mongrel cat assessed as reduction of flexor spasm up to 16 mg/kg, iv administered every 15 mins interval; format: functional, organism-based; design: dose 16 mg/kg; how it was run: as §1
# Mus musculus [6] = assay: Anticonvulsant activity in po dosed Swiss mouse assessed as reduction of 3-mercaptopropionic acid-induced tonic extensor-seizures within 3 to 7 mins; format: functional
# How it was run: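 Robidoux Swiss male mice, 18–22 g. Test substances in saline given orally 30 min before ip 3-mercaptopropionic acid at 25 mg/kg, which induces tonic-extensor seizures within 3–7 min in 90–100% of mice. ED50 is the dose preventing tonic-extensor seizures in 50% of animals, by regression analysis over at least three doses with ten mice per dose level.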
# Mus musculus [7] = assay: Toxicity in Swiss mouse at 128 mg/kg, po; format: organism-based; design: dose 128 mg/kg, route oral; settings: in vivo
# Mus musculus [8] = assay: Toxicity in Swiss mouse at 8 mg/kg, po; format: organism-based; design: dose 8 mg/kg, route oral; settings: in vivo
# Rattus norvegicus [9] = assay: Toxicity in iv dosed chronic spinal Sprague-Dawley rat assessed as lethality at cumulative dose of 16 mg/kg, iv; format: organism-based; design: dose 16 mg/kg, route intravenous; settings: in vivo
# Felis catus [10] = assay: Skeletal muscle relaxant activity in chronic spinal mongrel cat assessed as reduction of flexor spasm up to 7.5 mg/kg, iv administered every 15 mins interval; format: functional, organism-based; design: dose 7.5 mg/kg
# How it was run: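 Chronic spinal cat preparation. Test substances in normal saline were given iv in cumulative doses at 15-min intervals, and the flexor reflex response was recorded against predrug control responses. ED70 is the cumulative dose reducing the flexor reflex response by 70% or more.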
smiles,measurement,setting,value
Cn1cc(O)c(=O)cc1CN,ED70,Felis catus [1],inactive
NCc1cc(=O)c(O)c[nH]1,ED70,Felis catus [1],inactive
O=c1cc(CNCc2ccccc2)occ1O,ED70,Felis catus [1],inactive
CNCc1cc(=O)c(O)co1,ED70,Felis catus [1],inactive
NC(Cl)c1cc(=O)c(O)co1 (stereo not given),ED70,Felis catus [1],inactive
CC(=O)NCc1cc(=O)c(O)co1,ED70,Felis catus [1],inactive
NCCCC(=O)O [GAMMA-AMINOBUTYRIC ACID],pKa,[2],4.04
NCC(=O)NCc1cc(=O)c(O)co1,ED70,Rattus norvegicus [3],8 mg/kg
same,ED70,Felis catus [4],12 mg/kg
NCCCc1cc(=O)c(O)co1,Activity,Felis catus [5],inactive
NCCc1cc(=O)c(O)co1,ED70,Felis catus [1],inactive
NCc1cc(=O)c(O)co1,ED70,Rattus norvegicus [3],8 mg/kg
same,ED70,Felis catus [4],2.2 mg/kg
same,ED70,Felis catus [1]; 0.25 h,4 mg/kg
same,ED50,Mus musculus [6],15 mg/kg
same,Activity,Mus musculus [7],Non-toxic
same,pKa,[2],6.6
CC(N)C(=O)NCc1cc(=O)c(O)co1 (stereo not given),ED70,Rattus norvegicus [3],8 mg/kg
same,ED70,Felis catus [4],12 mg/kg
NCCCC(=O)NCc1cc(=O)c(O)co1,ED70,Felis catus [1],inactive
CC(N)c1cc(=O)c(O)co1 (stereo not given),ED70,Felis catus [1],inactive
CN(C)Cc1cc(=O)c(O)co1,ED70,Felis catus [1],inactive
NCc1cc(=O)[nH]o1 [MUSCIMOL],Activity,Mus musculus [8],Toxic
same,Activity,Rattus norvegicus [9],Toxic
same,pKa,[2],4.78
NCc1cc(O)no1 [MUSCIMOL],Activity,Felis catus [10],inactive
same,ED70,Rattus norvegicus [3],16 mg/kg
same,ED50,Mus musculus [6],1.34 mg/kg
O=c1cc(CO)occ1O [KOJIC ACID],pKa,[2],7.95
NCCC(=O)NCc1cc(=O)c(O)co1,ED70,Felis catus [1],inactive
